In brackets after ≈: the same amount, converted by molar mass.
The compounds below were run on A549 (assay: Cytotoxicity against human A549 cells after 48 hrs by SRB assay). Details: A549, 48 h, read-out: ED50 (the source's name).
Assay type: functional
How it was run: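 A-549 human lung carcinoma cells grown adherent in RPMI-1640 with 5% heat-inactivated FBS, 37 °C, 5% CO2, humidified. Cells seeded in 96-well plates, preincubated 24 h, then exposed to compounds for 48 h. Fixed with cold 10% TCA, stained with 0.4% SRB in 1% acetic acid, OD read at 540 nm. ED50 = 50% growth inhibition; doxorubicin positive control.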

`C=C(C)[C@@H]1CC[C@]2(C(=O)O)CC[C@]3(C)[C@H](CC[C@@H]4[C@@]5(C)CC[C@H](O[C@@H]6OC[C@H](O[C@@H]7O[C@H](CO)[C@@H](O)[C@H](O)[C@H]7O)[C@H](O)[C@H]6O)[C@@](C)(CO)[C@@H]5CC[C@]43C)[C@@H]12` and `C=C(C)[C@@H]1CC[C@]2(C(=O)O)CC[C@]3(C)[C@H](CC[C@@H]4[C@@]5(C)CC[C@H](O[C@@H]6OC[C@H](O[C@@H]7O[C@H](CO)[C@@H](O)[C@H](O)[C@H]7O)[C@H](O)[C@H]6O[C@@H]6O[C@@H](C)[C@H](O)[C@@H](O)[C@H]6O)[C@@](C)(CO)[C@@H]5CC[C@]43C)[C@@H]12` cannot be ordered by EC50: > 10 µg/mL for the first, > 10 µg/mL for the second.

Going from `C[C@@H]1O[C@@H](O[C@H]2[C@H](O[C@H]3CC[C@@]4(C)[C@@H](CC[C@]5(C)[C@@H]4CC=C4[C@H]6CC(C)(C)CC[C@]6(C(=O)O)CC[C@]45C)[C@]3(C)CO)OC[C@H](O)[C@@H]2O)[C@H](O)[C@H](O)[C@H]1O` to `C[C@@H]1O[C@@H](O[C@H]2[C@H](O[C@H]3CC[C@]4(C)[C@H]5CC=C6[C@H]7CC(C)(C)CC[C@]7(C(=O)O)CC[C@@]6(C)[C@]5(C)CC[C@H]4C3(C)C)OC[C@H](O[C@@H]3O[C@H](CO)[C@@H](O)[C@H](O)[C@H]3O)[C@@H]2O)[C@H](O)[C@H](O)[C@H]1O`, the EC50 falls from 9.6 µg/mL (≈ 12.8 µM) to 2.6 µg/mL (≈ 2.9 µM) (3.7-fold).

`C[C@@H]1O[C@@H](O[C@H]2[C@H](O[C@H]3CC[C@@]4(C)[C@@H](CC[C@]5(C)[C@@H]4CC=C4[C@H]6CC(C)(C)CC[C@]6(C(=O)O)CC[C@]45C)[C@]3(C)CO)OC[C@H](O)[C@@H]2O)[C@H](O)[C@H](O[C@@H]2O[C@H](CO)[C@@H](O[C@@H]3O[C@H](CO)[C@@H](O)[C@H](O)[C@H]3O)[C@H](O)[C@H]2O)[C@H]1O` and `C=C(C)[C@@H]1CC[C@]2(C(=O)O)CC[C@]3(C)[C@H](CC[C@@H]4[C@@]5(C)CC[C@H](O[C@@H]6OC[C@H](O)[C@H](O)[C@H]6O[C@@H]6O[C@@H](C)[C@H](O)[C@@H](O[C@@H]7O[C@H](CO)[C@@H](O)[C@H](O)[C@H]7O)[C@H]6O)[C@@](C)(CO)[C@@H]5CC[C@]43C)[C@@H]12` cannot be ordered by EC50: > 10 µg/mL for the first, > 10 µg/mL for the second.

`C=C(C)[C@@H]1CC[C@]2(C(=O)O)CC[C@]3(C)[C@H](CC[C@@H]4[C@@]5(C)CC[C@H](O[C@@H]6OC[C@H](O[C@@H]7O[C@H](CO)[C@@H](O)[C@H](O)[C@H]7O)[C@H](O)[C@H]6O[C@@H]6O[C@@H](C)[C@H](O)[C@@H](O)[C@H]6O)C(C)(C)[C@@H]5CC[C@]43C)[C@@H]12` and `C=C(C)[C@@H]1CC[C@]2(C(=O)O)CC[C@]3(C)[C@H](CC[C@@H]4[C@@]5(C)CC[C@H](O[C@@H]6OC[C@H](O)[C@H](O)[C@H]6O[C@@H]6O[C@@H](C)[C@H](O)[C@@H](O[C@@H]7O[C@H](CO)[C@@H](O)[C@H](O)[C@H]7O)[C@H]6O)C(C)(C)[C@@H]5CC[C@]43C)[C@@H]12` cannot be ordered by EC50: > 10 µg/mL for the first, > 10 µg/mL for the second.

For `COc1cccc2c1C(=O)c1c(O)c3c(c(O)c1C2=O)C[C@@](O)(C(=O)CO)C[C@@H]3O[C@H]1C[C@H](N)[C@H](O)[C@H](C)O1` [DOXORUBICIN], the EC50 was 0.02 µg/mL (≈ 0.0368 µM).

— ChEMBL document CHEMBL1142590, “Triterpenoid saponins from the roots of Pulsatilla koreana” (2005)
